# Bioassay records deposited in PubChem BioAssay by several laboratories.
# An excerpt weighted towards active compounds, which were near 1.8% of everything screened.
# PREPL inh: inhibits the human prolyl oligopeptidase-like enzyme. Q4J6C6. recombinant PREPL, fluorescence polarization activity-based probe. inhibition, % at 5.96 µM. 320,000 tested, 0.68% active. AID 2751;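 further: 0% = enzyme with DMSO and 100% = wells lacking enzyme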
# E coli Lon inh: inhibits E. coli Lon protease; 360,000 tested, 0.42% active; purified E. coli Lon protease, fluorescence polarization; AID 602123; inhibition, % at 7.94 µM; in the data active means inhibition above about 13%, passing the limit was not always enough;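 further: 0% = enzyme with probe and DMSO and 100% = no enzyme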
# Target sequence (P0A9M0 whole entry, looked up): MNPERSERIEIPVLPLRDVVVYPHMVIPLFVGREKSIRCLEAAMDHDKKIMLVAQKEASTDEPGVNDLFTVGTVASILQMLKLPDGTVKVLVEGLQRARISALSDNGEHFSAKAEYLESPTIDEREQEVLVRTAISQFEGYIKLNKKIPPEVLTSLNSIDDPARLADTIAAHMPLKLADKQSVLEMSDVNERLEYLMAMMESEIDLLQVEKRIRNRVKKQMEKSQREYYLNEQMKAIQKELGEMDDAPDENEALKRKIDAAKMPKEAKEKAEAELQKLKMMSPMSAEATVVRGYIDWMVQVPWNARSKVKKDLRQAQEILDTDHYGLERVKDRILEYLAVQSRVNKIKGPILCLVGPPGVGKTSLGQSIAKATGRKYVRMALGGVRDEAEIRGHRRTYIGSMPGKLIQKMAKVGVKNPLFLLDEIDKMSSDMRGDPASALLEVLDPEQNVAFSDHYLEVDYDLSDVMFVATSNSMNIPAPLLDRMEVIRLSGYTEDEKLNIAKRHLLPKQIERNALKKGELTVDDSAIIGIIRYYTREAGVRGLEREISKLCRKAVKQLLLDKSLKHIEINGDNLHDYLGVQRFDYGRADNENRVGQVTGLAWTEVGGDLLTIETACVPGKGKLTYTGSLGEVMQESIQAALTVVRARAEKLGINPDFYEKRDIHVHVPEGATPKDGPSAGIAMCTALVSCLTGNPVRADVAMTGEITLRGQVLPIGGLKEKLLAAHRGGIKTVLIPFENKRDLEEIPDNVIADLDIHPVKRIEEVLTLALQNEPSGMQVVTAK
# MT1-MMP act inh: MT1-MMP (human) activation inhibition; P50281; HT1080 RFP-PRO-GFP cells, GFP/RFP ratio fluorescence, overnight; percent of plate control window, DMSO zero; GFP/RFP ratio change, % at 20 µM; 360,000 tested, 0.061% active; AID 651647;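 active means GFP/RFP ratio change of at least 30% with cell ATP level not reduced by more than half and red fluorescence within 50% of control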
#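 Assay system: HT1080 RFP-PRO-GFP cells | Dosing: 20 µM single dose, 1% DMSO | Incubation: Cells overnight before dosing, compound overnight, 37 °C, 5% CO2 | Evaluation: GFP/RFP fluorescence ratio | Control set: DMSO-only wells and HT1080 RFP-L50D-GFP cell wells as references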
# iPSC survival up: hiPSC single-cell survival enhancement; survival enhancement, % at 20 µM; 360,000 tested, 0.044% active; AID 602274; ATPlite luminescence; 100% = ROCK inhibitor wells, 0% = DMSO; in the data active means survival enhancement above about 18%;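 further: cells exposed to compounds for 16 hours before the ATP read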
# TbMetRS inhib: blocks T. brucei methionyl-tRNA synthetase activity | purified T. brucei MetRS, ATP depletion, Kinase-Glo luminescence | inhibition, % at 11.9 µM | 360,000 tested, 0.4% active | AID 624268;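 active means inhibition above a per-plate cutoff of the control wells' mean inhibition plus 3 SD, cut at about 5.5% in these data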;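 further: 0% = DMSO wells median and 100% = median of wells with control inhibitor compound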
#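 Assay system: T. brucei methionyl-tRNA synthetase, purified | Medium: HEPES buffer with MgCl2, KCl, DTT, spermine, BSA, pyrophosphatase | Compound: 11.9 µM single point | Incubation: 15 min enzyme-compound preincubation, 2 h reaction, 10 min detection, 25 °C | Measured by: Kinase-Glo luciferase luminescence reporting remaining unconsumed ATP | Measure: % inhibition normalized to control-well medians | Replication: Singlicate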
# SKN-1 inh: inhibitors of C. elegans SKN-1; C. elegans VP596 Pgst-4::GFP/RFP ratio, acrylamide-induced, 24 h; inhibition, % at 21.8 µM; 360,000 tested, 0.49% active; AID 624304;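 active means interference check ratio from 0.5 to 1.5 plus GFP to RFP signal ratio inhibition reaching or exceeding a fixed threshold, cut at about 30% in these data, passing the limit was not always enough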
# PREPL inh cf: human PREPL inhibition, confirmation; shares compounds with PREPL inh; recombinant PREPL, fluorescence polarization activity probe; inhibition, % at 5.96 µM; 2,000 tested, 67% active; AID 2803;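 further: 0% = protein with DMSO and 100% = wells lacking protein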
# Numbers without * were called inactive; . = not tested or not shown; + = active, no number. Unless noted, no stated cut-off is given here; in the data, active means inhibition above about 43%; inactive means the rest.
SMILES,PREPL inh,E coli Lon inh,MT1-MMP act inh,iPSC survival up,TbMetRS inhib,SKN-1 inh,PREPL inh cf
O=C(NCc1ccco1)C(c1ccccc1)N(Cc1cccnc1)C(=O)Cn1nnc2ccccc21 (centres undefined),2,-2,9,-2,0,-5,.
Cc1ccc(Nc2nc(NCc3ccco3)c3ccccc3n2)cc1,57*,4,-3,-1,0,3,45*
Cc1ccc2c(c1)c1c3n2CCN(CC(O)CNC(C)C)C3CCC1 (centres undefined),44*,10,-2,0,-1,-6,31
C/C(=N/NC(=O)CNC(=O)/C=C/c1ccco1)c1ccc(Cl)cc1,-9,4,2,1,0,-18,.
NC1=NC(=O)/C(=C/c2cccc(-c3ccc(S(N)(=O)=O)cc3)c2)S1,-2,-8,2,2,0,-14,.
CN(C)c1ccc(C(O)P(=O)(OCc2ccccc2)c2ccc(N(C)C)cc2)cc1 (centres undefined),51*,2,1,0,0,4,53*
Cc1cccc(NC(=O)C2CCCN(S(=O)(=O)c3c(C)nn(C)c3C)C2)c1 (centres undefined),6,-2,0,2,1,12,.
Oc1sc(C=Nc2ccc(F)cc2)c2ccccc12,51*,-67,-34,2,0,-1,51*
CCC(=O)N1CCN(c2ccc(NC(=O)COc3cccc(C)c3C)cc2)CC1,53*,-11,-2,0,-1,-1,56*
CCOC(=O)C1Nc2c(F)cc(C)cc2C2c3ccccc3CC12 (centres undefined),7,-2,-6,-2,0,4,.
COC(=O)c1cc(NC(=O)CSC2=NCCS2)cc(C(=O)OC)c1,-4,6,-1,-1,-1,3,.
O=c1c2ccccc2sc2ccc(NCCCN3CCOCC3)cc12,45*,-46,-75,1,0,-3,35
O=C(COc1coc(CN2CCc3ccccc32)cc1=O)N1CCCCC1,45*,-9,2,0,-1,13,35
COc1cc(/C=C2\SC(N3CCC(C)CC3)=NC2=O)ccc1O,44*,-168,-24,1,0,17,12
O=C(CS(=O)c1ccc(C(F)(F)F)cc1[N+](=O)[O-])Oc1ccccc1 (centres undefined),53*,-1,-14,2,0,7,52*
Clc1ccc(C(c2ccccc2)N2CCNCC2)cc1 (centres undefined),8,0,-30,-4,0,2,.
Cc1ccc(NC(=S)NCCSc2ccc(Cl)cc2)cc1,-10,1,0,0,0,-3,.
CCC[C@@H](CN1CCC[C@H]1CN1C(N)=NC[C@@H]1Cc1ccccc1)N1C[C@@H]([C@H](C)CC)N(CCc2ccc(Cl)c(Cl)c2)C1=N,43*,-1,1,0,0,-12,31
COC(=O)/C(C#N)=C/c1c(N2CCN(c3ccc(OC)cc3)CC2)nc2c(C)cccn2c1=O,48*,-2,-7,0,0,2,46*
COc1ccccc1OCc1ccc(C(=O)Nc2cc(OC)c(OC)c(OC)c2)o1,.,-6,6,0,-1,-5,.
CC(C)[C@@H]1CN=C(N)N1C[C@@H]1CCCN1C[C@H](C)N1C[C@@H](Cc2ccccc2)N(CCc2ccc(Cl)c(Cl)c2)C1=N,63*,-1,4,-1,-1,-14,61*
